Measured values gathered from unrelated publications.
Lines come from different studies, so protocols differ.

CS(=O)(=O)N1CCN(Cc2cc3nc(-c4cccc5[nH]ncc45)nc(N4CCOCC4)c3s2)CC1
pKa: 4.24

COc1cccc(C=CCC(=O)O)c1OC
pKa: ~4.2

Cc1cc(Cl)cc(S(C)(=O)=O)c1NC(=O)c1cc(Br)nn1-c1ncccc1Cl
pKa (potentiometric): 8.95

CC#Cc1cncc(-c2ccc3c(c2)[C@@]2(N=C(C)C(N)=N2)[C@]2(CC[C@H](OC)CC2)C3)c1
pKa: 6.4

CC(C)(C)CCN1CC2C(CNC(=O)c3cc(Cl)cc(Cl)c3)C2C1 (stereo not shown)
pKa: 8.1

O=C1c2c(O)cc(O)cc2O[C@H](c2cc(O)c(O)c(O)c2)[C@H]1O
pKa (absorbance; aqueous buffer; pH 3.1): 7.9

COc1ccc(S(=O)(=O)N/N=C/c2cccc(C(=O)O)c2)cc1OC
pKa (aqueous buffer): 6.69

C=CC(=O)N(C)CCOc1c(N)ncnc1-c1cc(F)cc(NC(=O)c2ccc(C3CC3)cc2F)c1C
pKa: 4.1

CC(C)CC(=O)N1CCC[C@H](COc2cccc3c2C(N)=NS(=O)(=O)N3)C1
pKa: 6.31

COc1ccccc1Oc1c(NS(=O)(=O)c2ccc(C(C)(C)C)cc2)nc(-c2ncccn2)nc1OCCO
pKa: 5.11

COC(=O)c1ccc(/C=N/NS(=O)(=O)c2ccc(OC)c(OC)c2)cc1
pKa (aqueous buffer): 6.86

Cc1cnc(N2CC3(CCOCC3)C2)c(C(=O)Nc2ccc(C(=O)N3CCc4cc(C(=O)Nc5c(C)cccc5F)sc4-c4ccccc43)cc2)c1
pKa: 4.8

CCn1c(C(=O)N(C2CC2)C2CC2)cc2c3c(ncn3C)c(Nc3cc(C)n(C)n3)nc21
pKa: 4
